Where “and” joins values, the source holds several entries; their conditions need not be identical. Equal entries are not always repeated. The campaign covered roughly 2,500 compounds. About 1,200 (48%) were called active. So high a share suggests a set chosen from earlier hits. The list shows a part of the results. A number with no mark means an inactive call.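 The calls were made as follows: active = mean activation above the low control average plus 3 SD, as set in the primary screen (cut at about 12% in these data); inactive = the rest.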
target: Troponin I, cardiac muscle (Homo sapiens) + Troponin T, cardiac muscle (Homo sapiens) + Troponin C, slow skeletal and cardiac muscles (Homo sapiens) (UniProt P19429+P45379+P63316); experiment: calcium sensitizers of cardiac thin filaments – biochemical, IANBD-TnC fluorescence, triplicate, confirmation (AID 504383); settings: IANBD-labeled cardiac RTF, Ca2+ sensitivity fluorescence, at 7.2 µM, active compounds read high, tested at EC20 calcium, 0.472 mM;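 also: 0% = DMSO at 0.472 mM calcium and 100% = DMSO at 2.9 mM calcium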
Procedure, shortened: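 Test system: labelled regulated thin filament protein complex. Dosing: single nominal compound dose of 7.2 µM. Benchmarks: EC20 and EC100 calcium wells. Read-out basis: fluorescence gain scaled between EC20 and EC100 calcium controls. Probe or stimulus: submaximal calcium at 0.472 mM (EC20). Technique: fluorescence. Times: 15 min compound exposure, 25 °C.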

Which activation does the source give for `O=c1[nH]c(=O)n(Cc2ccc(F)cc2)c(O)c1/C=N/Nc1ccccc1` here?
Its activation is 107% (active).

`CCOC(=O)c1cc(CC)sc1/N=C/c1c(O)[nH]c(=S)[nH]c1=O` was tested. Which activation did it give?
Its activation is 8.76%.

Which activation does the source give for `Cc1cc2c(C(F)(F)F)cc(=O)oc2c2c1NCCC2` here?
Its activation is 79.4% (active).

Which activation does the source give for `C[C@]12CCC3C(CC[C@H]4C[C@@H](O)[C@H](O)C[C@]34C)C1CC[C@@H]2O` (stereo partly drawn) here?
Its activation is 24.5% (active).

With `COc1ccc(-n2c(O)c(/C=C/C=Nc3ccccc3)c(=O)[nH]c2=O)cc1` as the molecule, how does the activation read?
Its activation is 5.05%.

For `Cc1cccc(-n2c(O)c(/C=C/C=Nc3ccccc3)c(=O)[nH]c2=O)c1`, which activation is on record?
The activation was 414% (active).

Which activation does the source give for `CCCCCCC(=O)N/N=C/c1c(O)n(CCc2ccccc2)c(=O)[nH]c1=O` here?
Its activation is -0.94%.

For `CC(C)n1c(=O)c(C=Nc2cccc([N+](=O)[O-])c2)c(O)n(CCc2ccccc2)c1=O`, which activation is on record?
The activation was 19.7% (active).

`CN1CCN(Cc2cn(C)c3ccccc23)CC1CCO` (stereo not drawn) was tested. Which activation did it give?
The activation was 40.5% (active).

With `C=CCn1c(O)c(C=NC2CCN(Cc3ccccc3)CC2)c(=O)[nH]c1=O` as the molecule, how does the activation read?
Its activation is 6.93%.

With `CCC(CO)NC(=O)C1C=C2c3cccc4[nH]cc(c34)CC2N(C)C1` (stereo not drawn) as the molecule, how does the activation read?
Its activation is 9.84%.

Which activation does the source give for `COc1ccc(N=Nc2c(O)[nH]c(=S)[nH]c2=O)cc1` here?
The activation was 6.09%.

For `N#CC(C#N)=Cc1ccc(-c2ccccc2F)o1`, which activation is on record?
Its activation is 45.7% (active).

`CC(C)c1ccc(N2C(=O)NC(=O)/C(=C/C=C/c3ccco3)C2=O)cc1` was tested. Which activation did it give?
Its activation is 7.28%.

For `CCn1c(O)c(C=Nc2ccc(N3CCOCC3)cc2)c(=O)n(CC)c1=S`, which activation is on record?
Its activation is 88.4% (active).

Which activation does the source give for `Nc1c2c(nc3ccccc13)CCN(Cc1ccccc1)C2` here?
Its activation is 87.8% (active).

Which activation does the source give for `O=c1[nH]c(O)c(/C=C2\C=Nc3ccc(OCc4ccccc4)cc32)c(=O)[nH]1` here?
The activation was 8.62%.

With `O=c1[nH]c(=O)n(-c2ccccc2)c(O)c1/C=C/C=Nc1ccccc1` as the molecule, how does the activation read?
The activation was 8.9%.

With `Cc1cc(C)c(Cn2c(C(=O)O)c(C=O)c3ccccc32)c(C)c1` as the molecule, how does the activation read?
Its activation is 10.3%.

For `O=c1cc(C(F)(F)F)c2cc3c4c(c2o1)CCCN4CCC3`, which activation is on record?
The activation was 67.7% (active).

How did the activation turn out when `CCOCCCn1c(N)c(C(=O)Nc2sc3c(c2C(=O)OC)CCCC3)c2nc3ccccc3nc21` was run?
The activation was 12.7% (active).

Which activation does the source give for `Cn1c(O)c(/C=C/C=Nc2ccccc2)c(=O)n(C)c1=S` here?
The activation was 21.7% (active).

For `C[C@]12CCC(=O)C=C1CC[C@@H]1[C@@H]2CC[C@]2(C)C(=O)CC[C@@H]12`, which activation is on record?
The activation was -0.04%.

Which activation does the source give for `Cn1c(O)c(/C=C/C=Nc2ccccc2)c(=O)n(C)c1=O` here?
The activation was 9.76%.

How did the activation turn out when `Nc1c(C(=O)NCC2CCCO2)c2nc3ccccc3nc2n1Cc1ccco1` (stereo not drawn) was run?
Its activation is 1930% (active).

`Cc1ccc(-n2c(O)c(/C=C/C=Nc3ccccc3)c(=O)[nH]c2=O)cc1` was tested. Which activation did it give?
Its activation is 26.4% (active).

`C#C[C@]1(O)CC[C@H]2[C@@H]3CCC4=Cc5nc6nc7ccccc7n6cc5C[C@]4(C)[C@H]3CC[C@@]21C` was tested. Which activation did it give?
The activation was 6.44%.

With `CC(C)C[C@H]1C(=O)N2CCC[C@H]2[C@]2(O)O[C@](NC(=O)[C@@H]3C=C4c5cccc6[nH]cc(c56)C[C@H]4N(C)C3)(C(C)C)C(=O)N12` as the molecule, how does the activation read?
Its activation is 8.78%.

For `CCOC(=O)C1CCCN(c2ccc([N+](=O)[O-])c3nonc23)C1` (stereo not drawn), which activation is on record?
Its activation is 16.5% [scaled from EC20 to saturating calcium] (active).

`C=Cn1ccnc1P(=S)(c1nccn1C=C)c1nccn1C=C` was tested. Which activation did it give?
The activation was 23.4% (active).

`Cc1cc(Cl)nc(N)n1` was tested. Which activation did it give?
Its activation is 96.2% (active).

With `CN1CCC2(CC1)C(C#N)=C(N)NC(S)=C2C#N` as the molecule, how does the activation read?
Its activation is 6.17% and 11.4%.

For `CNS(=O)(=O)c1ccc(N=Cc2c(O)n(-c3ccccc3)c(=O)[nH]c2=O)cc1`, which activation is on record?
The activation was 37.6% (active).

`CN1/C(=C\C=C2C(=O)NC(=S)NC2=O)C(C)(C)c2ccccc21` was tested. Which activation did it give?
Its activation is 10.4%.

Which activation does the source give for `CN1CCN(c2ccc3c(c2)S(=O)(=O)c2ccccc2C3=O)CC1` here?
Its activation is 2.45%.

For `CCOP(=O)(Cc1cc(C#N)oc1C)OCC`, which activation is on record?
Its activation is 7.87%.

`CCCCN1C(=O)NC(=O)C2(Cc3ccccc3N3CCOCC32)C1=O` (stereo not drawn) was tested. Which activation did it give?
The activation was 4.27%.

How did the activation turn out when `CCN(CC)C(=O)c1ccc(NC(=O)COc2ccc([N+](=O)[O-])cc2Cl)cc1` was run?
The activation was 4.48%.

`O=C(O)C1=CC2c3ccccc3C1c1ccccc12` was tested. Which activation did it give?
The activation was 11.7% (active).

How did the activation turn out when `O=[N+]([O-])c1ccc(N2CCCCCC2)c2nonc12` was run?
Its activation is 31.9% (active).

For `Cc1ccc(C)c(Cn2c(C(=O)O)c(C=O)c3ccccc32)c1`, which activation is on record?
Its activation is 4.27%.

Which activation does the source give for `COCCOC(=O)c1c(N)n(Cc2ccco2)c2nc3ccccc3nc12` here?
Its activation is 8.08%.

`COCCNC(=O)c1c(N)n(Cc2ccco2)c2nc3ccccc3nc12` was tested. Which activation did it give?
Its activation is 16.3% (active).

How did the activation turn out when `O=C(CN1CCN(c2ccccc2F)CC1)Nc1cccnc1Cl` was run?
Its activation is 27.1% (active).

How did the activation turn out when `COC(=O)[C@H]1C[C@@H]1[C@H](NP(=O)(c1ccccc1)c1ccccc1)c1ccccc1` was run?
Its activation is -0.05%.

With `O=[N+]([O-])c1ccc(N2CCCC2)c2ncccc12` as the molecule, how does the activation read?
The activation was 38.3% (active).

With `CCC1(C)OC(c2ccccc2)=C/C(=C/C=C2C(=O)NC(=O)NC2=O)O1` (stereo not drawn) as the molecule, how does the activation read?
The activation was 32.1% (active).

`OC12CCCCC1C(c1ccccc1)NCC2` (stereo not drawn) was tested. Which activation did it give?
The activation was 7.25%.

For `O=C1NC(=O)N(Cc2ccccc2)C(=O)/C1=C\N1CCCc2ccccc21`, which activation is on record?
The activation was 3.9%.

`CC1(C)OC(c2ccccc2)=C/C(=C/C=C2C(=O)NC(=O)NC2=O)O1` was tested. Which activation did it give?
The activation was 6.59%.

How did the activation turn out when `COC(=O)C1=C(c2cccc(C#N)c2)C[C@@H]2CC[C@H]1N2C(=O)N1CCOCC1` was run?
The activation was 14.3% (active).

With `CCCCC(=O)N/N=C/c1c(O)n(CC)c(=S)n(CC)c1=O` as the molecule, how does the activation read?
The activation was 4.35%.

With `CCN(CC)c1ccc(N=Cc2c(O)n(Cc3ccco3)c(=O)[nH]c2=O)cc1` as the molecule, how does the activation read?
The activation was 5.39%.

With `CN1C[C@H](CO)C=C2c3cccc4[nH]cc(c34)C[C@H]21` as the molecule, how does the activation read?
Its activation is -3.89%.

Which activation does the source give for `CN(C)P(=O)(CCl)Nc1ccccc1` (stereo not drawn) here?
Its activation is 38.8% (active).

For `CN1/C(=C\C=C2C(=O)NC(=O)NC2=O)C(C)(C)c2ccccc21`, which activation is on record?
Its activation is 9.74%.

How did the activation turn out when `O=c1[nH]c(=S)n(-c2ccc(Br)cc2)c(O)c1C=Nc1ccc(N2CCOCC2)cc1` was run?
Its activation is 6.9%.

With `CCOC(=O)c1ccccc1C(=O)OCC` as the molecule, how does the activation read?
The activation was 4170% (active).

How did the activation turn out when `CCN1C[C@]2(CO)CC[C@H](OC)[C@@]34C5C[C@H]6[C@H](OC)C5[C@](O)(C[C@H]6OC)[C@@H](C(OC)C23)[C@@H]14` (stereo partly drawn) was run?
Its activation is 15.5% (active).

With `NC(=O)c1c(NC(=O)c2ccc(S(=O)(=O)N(CCCl)CCCl)cc2)sc2c1CCCCC2` as the molecule, how does the activation read?
The activation was 14.1% (active).

For `O=C1NC(=S)SC1=Cc1ccc(N(CCCl)CCCl)cc1`, which activation is on record?
The activation was 0.25%.

How did the activation turn out when `Nc1ccc2nonc2c1[N+](=O)[O-]` was run?
The activation was 6.77%.

For `COc1ccc(CN2C(=O)NC(=O)/C(=C/c3ccoc3)C2=O)cc1`, which activation is on record?
The activation was 10.9%.

How did the activation turn out when `CCN(CC)c1ccc(/C=N/c2sc3c(c2C#N)C2CCN3CC2)c(O)c1` was run?
Its activation is 7.45%.

`O=C1NC(=O)N(c2cccc(Cl)c2)C(=O)/C1=C\c1ccc(Sc2nc3ccccc3[nH]2)o1` was tested. Which activation did it give?
Its activation is 11.5%.

`O=c1[nH]c(O)c(C=Nc2ccccc2Oc2ccccc2)c(=O)[nH]1` was tested. Which activation did it give?
Its activation is 10.2%.

With `CC1=C[C@@H]2c3cccc4[nH]cc(c34)C[C@H]2N(C)C1` as the molecule, how does the activation read?
The activation was 50% (active).

With `O=c1[nH]c(=O)n(C2CCCCC2)c(O)c1/C=C/C=Nc1ccccc1` as the molecule, how does the activation read?
The activation was 12.3% (active).
